Consider 8 compounds from publication PMC9047252 (RSC Advances, 2020).

In one assay the test system is LO2 cells. Briefly: CCK-8 cytotoxicity assay, LO2. The class given is cell-based. The following applies: Homo sapiens, L02, 72 h, read-out: IC50 LO2. Put shortly: (§1)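 Cells seeded at 2500–3000 per well and held at 37 °C for 24 h, then exposed in triplicate to a range of test compound concentrations for 72 h, with 0.1% DMSO as control. CCK-8 added and incubated 2 h at 37 °C, then absorbance read at 450 nm. IC50 calculated and given as mean ± SD from three independent experiments.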

Assay [1] has as its system K562/ADR cells. Nature of the assay: CCK-8 antiproliferative assay, K562/ADR. The class given is cell-based. The following applies: Homo sapiens, 72 h, read-out: IC50 K562/ADR. The method in brief:
as §1
(In general: Tetrazolium assays rely on reduction of a dye to a coloured formazan, in cell work by metabolically active cells.)

Assay [2] has as its system K562 cells. Briefly: CCK-8 antiproliferative assay, K562. It is filed as cell-based. To be noted: Homo sapiens, K562, 72 h, read-out: IC50 K562. Put shortly: as §1
The subject of a further assay is HT-29 cells. The following applies: read-out: IC50 in HT-29 cells; cited from earlier work.
Assay [3] deals with K562 cells. Nature of the assay: Western blot analysis, K562. The class given is cell-based, human. The following applies: 10c 1, 5, 10 μM, 3 10 μM, 24 h. A general note: A western blot detects proteins with antibodies after separation by electrophoresis.
Assay [4] deals with K562/ADR cells. Briefly: Intracellular NO, DAF-FM DA, K562/ADR. It is filed as cell-based, human. The following applies: 10c 1, 10, 100 μM, 3 and 7 100 μM, 3 h. The method in brief:
(§2)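 Cells exposed to 0.1% DMSO or test compound at 37 °C for 3 h. Harvested, PBS-washed, and loaded with DAF-FM DA (50 μmol L−1) in incubation buffer at 37 °C for 30 min. Washed again, then NO fluorescence read by fluorescence microscopy and microplate reader. Three independent experiments, mean ± SD; Student's t-test against control.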

Assay [5] concerns K562 cells. Briefly: Intracellular NO, DAF-FM DA, K562. The following applies: 10c 1, 10, 100 μM, 3 and 7 100 μM, 3 h. It is filed as cell-based, human. The method in brief: as §2
The test system of assay [6] is K562/ADR cells. Nature of the assay: Western blot analysis, K562/ADR. To be noted: 10c 1, 5, 10 μM, 3 10 μM, 24 h. It is filed as cell-based, human.

With `COc1cccc2c1C(=O)c1c(O)c3c(c(O)c1C2=O)C[C@@](O)(C(=O)CO)C[C@@H]3O[C@H]1C[C@H](N)[C@H](O)[C@H](C)O1` [ADR, adriamycin], the IC50 amounted to 2.74 ± 0.123 µM in the assay with LO2 cells, 9.16 ± 0.658 µM in the assay with K562/ADR cells [1] and 0.672 ± 0.056 µM in the assay with K562 cells [2].

Take `COC(=O)C[C@](O)(CCCC(C)(C)O)C(=O)O[C@@H]1C(OC)=C[C@]23CCCN2CCc2cc4c(cc2[C@H]13)OCO4` [HHT, homoharringtonine]: the IC50 came to 0.915 ± 0.149 µM in the assay on LO2 cells, 3.26 ± 0.082 µM with K562/ADR cells [1] and 0.367 ± 0.011 µM in the assay on K562 cells [2].

Regarding `O=C(CCCO[N+](=O)[O-])Oc1ccccc1C(=O)Oc1ccc(-c2cc(=S)ss2)cc1` [NOSH-1], the IC50 in the assay on HT-29 cells is 0.048 µM.

As to `C[C@@H]1CC[C@H]2[C@@H](C)C(=O)O[C@@H]3O[C@@]4(C)CC[C@@H]1[C@]32OO4` [compound 1, Artemisinin], the IC50 in the assay with LO2 cells was 83.3 ± 1.99 µM; in the assay on K562/ADR cells [1], above 200 µM; in the assay on K562 cells [2] it was 11.1 ± 0.832 µM.

`C[C@H]1[C@@H](O)O[C@@H]2O[C@@]3(C)CC[C@H]4[C@H](C)CC[C@@H]1[C@@]24OO3` [compound 2, dihydroartemisinin]: the figures for the IC50 in the assay on LO2 cells, in the assay with K562/ADR cells [1] and in the assay on K562 cells [2] were 19.9 ± 1.66 µM, 28.1 ± 1.09 µM and 8.67 ± 0.277 µM, respectively.

Regarding `C[C@H]1[C@H](OC(=O)CCC(=O)O)O[C@@H]2O[C@@]3(C)CC[C@H]4[C@H](C)CC[C@@H]1[C@@]24OO3` [compound 3, artesunate], the AKT phosphorylation entry in the assay with K562 cells [3] and with K562/ADR cells [6] was “clearly reduced the levels of AKT phosphorylation” throughout. Further, the “AMPK and JNK phosphorylation” value in the assay on K562 cells [3] was “up-regulated the levels of AMPK and JNK phosphorylation”; with K562/ADR cells [6] it was “up-regulated the levels of AMPK and JNK phosphorylation”. Also, the values for the IC50 in the assay with LO2 cells, in the assay on K562/ADR cells [1] and with K562 cells [2] were 19.9 ± 0.331 µM, 36.4 ± 2.9 µM and 10.2 ± 0.135 µM, respectively. Besides, the “generation of intracellular NO” value in the assay with K562/ADR cells [4] and in the assay on K562 cells [5] was “increased the intracellular NO levels” throughout.

Turning to `Oc1ccc(-c2cc(=S)ss2)cc1` [compound 4, 5-(4-hydroxyphenyl)-3H-1,2-dithiole-3-thione], the IC50 with LO2 cells, in the assay on K562/ADR cells [1] and in the assay with K562 cells [2] was above 200 µM throughout.

On to `O=[N+]([O-])O[C@@H]1CO[C@H]2[C@@H]1OC[C@@H]2O` [compound 7, isosorbide 5-mononitrate], for which the IC50 in the assay with LO2 cells, in the assay with K562/ADR cells [1] and with K562 cells [2] was above 200 µM in each case. The “generation of intracellular NO” value in the assay on K562/ADR cells [4] and in the assay with K562 cells [5] was “increased the intracellular NO levels” in each case.
